GPR7 antag: GPR7 receptor antagonists, primary screen, cell-based, fluorescence, single concentration | GPR7-expressing cells, fluorescence antagonist assay | actives 1.1% (n = 290,000) | inhibition, % at 4.4 µM | Neuropeptides B/W receptor type 1 (Homo sapiens), P48145; in the data active = inhibition above about 16%, passing the limit was not always enough;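 also: cells stimulated with the agonist NPW; 0% = agonist with vehicle and 100% = vehicle without agonist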
Target sequence (P48145 whole entry, looked up): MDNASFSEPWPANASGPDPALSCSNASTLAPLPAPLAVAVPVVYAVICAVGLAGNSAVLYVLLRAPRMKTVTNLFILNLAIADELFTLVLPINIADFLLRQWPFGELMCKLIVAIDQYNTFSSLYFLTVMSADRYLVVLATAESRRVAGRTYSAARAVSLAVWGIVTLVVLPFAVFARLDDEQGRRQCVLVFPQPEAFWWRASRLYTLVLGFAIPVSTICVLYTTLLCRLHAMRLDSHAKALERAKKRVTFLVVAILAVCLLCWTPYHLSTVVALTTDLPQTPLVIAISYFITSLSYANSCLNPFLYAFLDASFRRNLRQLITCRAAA
TAAR1 antag: human TAAR1 antagonists, primary screen, Fluo-8 calcium fluorescence, CHO RD-HGA16 cells. Trace amine-associated receptor 1 (Homo sapiens), Q96RJ0. antagonist. inhibition, % at 3 µM. actives 1.5% (n = 360,000). AID 624466, 2012;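 active = inhibition above a per-plate cutoff, the mean inhibition of test compounds on that plate plus 3 SD, cut at about 49% in these data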;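 also: 0% = DMSO plus EC80 beta-PEA response and 100% = DMSO alone without agonist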
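Test system – hTAAR1-expressing CHO RD-HGA16 cells, Gα16-coupled · Reagent – β-PEA at EC80 concentration, post-compound challenge · Compound dosing – 3 µM, single point · Timing – 140 s kinetic read after compound, 140 s after agonist · Detection – Fluo-8 intracellular calcium dye fluorescence, real-time kinetic reads · Control set – DMSO and EC80 PEA controls · Repeats – n of 1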
OX1R antag-1: OX1R (HCRTR1) antagonists, primary screen, fluorescence, CHO/OX1R cells, Fluo-8 calcium, orexin A; Orexin/Hypocretin receptor type 1 (Homo sapiens), O43613; Fluo-8 calcium fluorescence; inhibition, % at 5 µM; actives 0.43% (n = 330,000); AID 434989, 2010;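 active = inhibition above its plate's threshold, mean inhibition of all tested compounds on the plate plus 3 SD, cut at about 37% in these data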;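 also: 0% = orexin A challenge wells and 100% = SB-334867-A antagonist wells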
Target sequence (O43613 whole entry, looked up): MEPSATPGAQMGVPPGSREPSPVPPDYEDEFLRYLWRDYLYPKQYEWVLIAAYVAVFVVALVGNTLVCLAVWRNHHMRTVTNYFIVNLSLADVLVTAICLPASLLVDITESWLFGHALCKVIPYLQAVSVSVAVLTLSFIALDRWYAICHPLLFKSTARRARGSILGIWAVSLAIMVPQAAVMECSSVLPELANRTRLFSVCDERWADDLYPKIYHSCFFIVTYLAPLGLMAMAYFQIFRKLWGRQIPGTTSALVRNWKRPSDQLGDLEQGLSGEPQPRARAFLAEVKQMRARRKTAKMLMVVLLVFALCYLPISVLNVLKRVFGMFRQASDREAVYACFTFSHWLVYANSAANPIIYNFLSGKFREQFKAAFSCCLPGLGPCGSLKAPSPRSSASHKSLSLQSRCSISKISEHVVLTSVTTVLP
OX1R antag-2: antagonists of human orexin 1 receptor (OX1R); Orexin/Hypocretin receptor type 1 (Homo sapiens), O43613; OX1R-expressing cells, FRET antagonist read-out; inhibition, % at 6.6 µM; actives 1.8% (n = 330,000); AID 485270, 2010; in the data active = inhibition mostly above about 38%, no sharp cut-off; inactive = mostly below about 40%;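 also: 0% = agonist challenge alone and 100% = reference antagonist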
TAAR1 agonist: human TAAR1 agonists, primary screen, Fluo-8 calcium fluorescence, CHO RD-HGA16 cells; actives 0.99% (n = 360,000); AID 624467, 2012; Trace amine-associated receptor 1 (Homo sapiens), Q96RJ0; activation, % at 3 µM; vehicle wells 0%, saturating PEA agonist 100%;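 active = activation above the mean activation of all test compounds in the run plus 3 SD, cut at about 38% in these data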
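System: CHO RD-HGA16 cells carrying human TAAR1 plus Gα16; Incubation: 17-24 h seeding, 75 min 37 °C dye, 30 min RT; Measured by: Fluo-8 fluorescence, 5 s baseline then 140 s kinetic read; Control set: DMSO and PEA EC100; Replication: single well for each compound.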
CHO parental Ca: ATP-evoked calcium signal inhibitors, parental CHO, primary screen, counter-screen for OX1R antagonist project, cell-based, fluorescence, Fluo-8 calcium dye; parental CHO-K1, ATP-induced calcium, Fluo-8 fluorescence; inhibition, % at 5.6 µM; actives 0.63% (n = 330,000); AID 463079, 2010;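 active = inhibition above that plate's mean sample inhibition plus 3 SD, cut at about 26% in these data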;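 also: 0% = ATP-challenged DMSO wells and 100% = DMSO wells without ATP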
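Test system: untransfected parental CHO cell line; also added: ATP stimulus; dosing: 5.6 µM, single dose; signal: calcium-sensitive Fluo-8 fluorescence; measure: percent inhibition of ATP-evoked calcium rise, normalized to controls; benchmarks: low control ATP plus DMSO, high control DMSO only; replication: one well per compound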
GPR7 antag cf: GPR7 receptor antagonists, confirmation, cell-based, fluorescence, single concentration; shares compounds with GPR7 antag; GPR7-expressing cells, calcium fluorescence antagonist mode; inhibition, % at 4.4 µM; actives 52% (n = 2,400); in the data active = inhibition above about 24%;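 also: stimulated with the GPR7 agonist NPW; 0% = agonist plus vehicle and 100% = vehicle alone without agonist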
MCHR1 antag: MCHR1 antagonists in cells, counter-screen for GPR7 antagonist project, cell-based, fluorescence, human; MCHR1-expressing cells, fluorescence antagonist assay; inhibition, % at 4.4 µM; shares compounds with GPR7 antag; actives 62% (n = 2,400); AID 2148, 2009; in the data active = inhibition above about 22%;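 also: 0% = vehicle with agonist and 100% = vehicle without agonist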
The depositor's hits bear a star. A selection: hits, their analogues and other compounds. The true share with any hit is near 4.5%.

Results for COC(=O)[C@]12C[C@H](CC(=O)N3CCN(C(=O)c4ccco4)CC3)C(=O)N(CCC3=CCCCC3)C1=C[C@H](COCc1ccccc1)O[C@@H]2C ?
TAAR1 antag: -13.2; TAAR1 agonist: -1.7

Results for O=C(COC(=O)CNS(=O)(=O)c1ccc2ccccc2c1)Nc1ccccc1Sc1ccccc1 ?
GPR7 antag: 22.8*; TAAR1 antag: 14.0; OX1R antag-1: 12.8; OX1R antag-2: 20.3; TAAR1 agonist: 8.2; CHO parental Ca: 2.9; GPR7 antag cf: 32.1*; MCHR1 antag: 34.2*

Results for O=c1ccc(-c2ccc([N+](=O)[O-])cc2)nn1-c1ccccc1 ?
GPR7 antag: 2.0; TAAR1 antag: 6.8; OX1R antag-1: -3.4; OX1R antag-2: 36.4; TAAR1 agonist: -0.8; CHO parental Ca: 3.7

How did CCc1ccccc1NC(=O)C1CCCN(c2ncnc3onc(-c4ccc(F)cc4)c23)C1 (configuration not stated) do in these assays?
GPR7 antag: 28.6*; TAAR1 antag: -12.9; OX1R antag-1: -9.9; OX1R antag-2: 14.3; TAAR1 agonist: 0.1; CHO parental Ca: -21.2; GPR7 antag cf: 16.5; MCHR1 antag: 21.7*

How did COc1ccc(CC(=O)O/N=C(\N)c2ccccn2)cc1OC do in these assays?
GPR7 antag: 24.1*; TAAR1 antag: -8.2; TAAR1 agonist: 6.1; GPR7 antag cf: -2.2; MCHR1 antag: 5.4

What do the screens show for `Cc1nn(C)c(C)c1Nc1ccc(N2C(=O)C3C4C=CC(C4)C3C2=O)cc1[N+](=O)[O-]` (configuration not stated)?
GPR7 antag: 26.3*; TAAR1 antag: -14.2; OX1R antag-1: -9.4; OX1R antag-2: 23.0; TAAR1 agonist: -0.2; CHO parental Ca: 2.5; GPR7 antag cf: 1.6; MCHR1 antag: 5.5

How did C#CCNC(=O)C[C@H]1C[C@@]2(C(=O)OC)C(=C[C@H](COCc3ccccc3)O[C@@H]2C)N(Cc2ccc3c(c2)OCO3)C1=O do in these assays?
TAAR1 antag: -20.9; TAAR1 agonist: 4.1

How did Cc1nc(N2CCC(C)CC2)c2c(C)c(C(=O)Nc3cccc(C(F)(F)F)c3)sc2n1 do in these assays?
GPR7 antag: 25.0*; TAAR1 antag: -7.0; OX1R antag-1: -15.2; OX1R antag-2: 4.3; TAAR1 agonist: 0.2; CHO parental Ca: -4.7; GPR7 antag cf: -29.3; MCHR1 antag: -3.8

What do the screens show for `COc1ccc(Nc2ccc(N3C(=O)CCCC3=O)cc2[N+](=O)[O-])cc1OC`?
GPR7 antag: -8.8; TAAR1 antag: -16.0; OX1R antag-1: -14.0; OX1R antag-2: 56.9; TAAR1 agonist: 0.4; CHO parental Ca: -11.5

How did O=C(NCc1cc(C(F)(F)F)ccc1Cl)c1cccc2c1C(=O)c1ccc(N3CCCCC3)cc1S2(=O)=O do in these assays?
TAAR1 antag: 35.6; OX1R antag-1: -15.9; OX1R antag-2: 7.5; TAAR1 agonist: 8.9; CHO parental Ca: -31.7

Results for CCNC(=O)C(=O)NCC1CCCN1S(=O)(=O)c1cccs1 (configuration not stated) ?
TAAR1 antag: 9.9; OX1R antag-1: -12.0; OX1R antag-2: 6.9; TAAR1 agonist: 0.4; CHO parental Ca: -4.7

What do the screens show for `Clc1ccc(CN2CCc3c([nH]c4ccccc34)C2)cc1Cl`?
GPR7 antag: 53.3*; TAAR1 antag: -12.2; OX1R antag-1: -6.1; OX1R antag-2: 5.2; TAAR1 agonist: 34.2; CHO parental Ca: 14.9; GPR7 antag cf: 72.8*; MCHR1 antag: 33.0*

Results for Cc1ccc2[nH]c(=O)c(CN(Cc3ccco3)S(=O)(=O)c3c(C)ccc4nsnc34)cc2c1 ?
GPR7 antag: -7.3; TAAR1 antag: 33.8; OX1R antag-1: -15.9; OX1R antag-2: 19.1; TAAR1 agonist: 15.8; CHO parental Ca: -15.8

What do the screens show for `Cc1ccc(NC(=O)CN(C2=NC3CS(=O)(=O)CC3S2)c2ccccc2)cc1` (configuration not stated)?
TAAR1 antag: -14.1; TAAR1 agonist: 1.1

How did CCOc1cc(CNCCO)cc(Br)c1OCc1ccc(Cl)cc1 do in these assays?
GPR7 antag: 53.6*; TAAR1 antag: 26.8; OX1R antag-1: 10.3; OX1R antag-2: 4.5; TAAR1 agonist: 40.1*; CHO parental Ca: 0.6; GPR7 antag cf: 70.2*; MCHR1 antag: 78.0*

What do the screens show for `Cc1ccc(-c2csc(NC(=O)c3ccc(Br)cc3)c2C(=O)O)cc1`?
GPR7 antag: 40.0*; TAAR1 antag: 23.6; OX1R antag-1: -18.5; OX1R antag-2: 10.4; TAAR1 agonist: -1.2; CHO parental Ca: 1.9; GPR7 antag cf: 62.3*; MCHR1 antag: 45.8*

Results for OCCCCNCc1ccc(OCc2ccc(Cl)cc2Cl)cc1 ?
GPR7 antag: 38.6*; TAAR1 antag: 10.6; OX1R antag-1: 19.5; OX1R antag-2: 8.1; TAAR1 agonist: 37.8*; CHO parental Ca: 12.8; GPR7 antag cf: 66.5*; MCHR1 antag: 58.5*

What do the screens show for `N#Cc1nc(COc2ccccc2)oc1N1CCN(Cc2ccccc2)CC1`?
GPR7 antag: 25.9*; TAAR1 antag: 7.0; OX1R antag-1: -26.1; OX1R antag-2: 16.1; TAAR1 agonist: 7.3; CHO parental Ca: -12.5; GPR7 antag cf: 33.3*; MCHR1 antag: 52.5*

Results for CCC[C@@H](CN[C@@H](CNC)[C@H](C)CC)NCC1CCC(C(C)(C)C)CC1 (some centres not stated) ?
GPR7 antag: 47.4*; TAAR1 antag: 7.9; OX1R antag-1: -27.0; OX1R antag-2: 23.4; TAAR1 agonist: 18.8; CHO parental Ca: -8.3; GPR7 antag cf: 51.0*; MCHR1 antag: 64.2*

Results for S=C(NCCc1cccc(Cl)c1)NCc1ccccc1 ?
GPR7 antag: 22.7*; GPR7 antag cf: 13.6; MCHR1 antag: 20.5

What do the screens show for `C[C@H]1C(C(=O)N(C)C2CCCCC2)=Cc2c(n(-c3ccc(F)cc3)c(=O)n2CCCOc2ccccc2)C=C1c1ccccc1`?
TAAR1 antag: -53.8; TAAR1 agonist: 0.1

Assay outcomes from PubChem.
